Source: PubChem BioAssay
IDH1 mut inh: IDH1 R132H (human) inhibition; O75874; IDH1 R132H reductase, diaphorase/resazurin fluorescence, 60 min; inhibition, % at 10 µM; actives 0.18% (n = 70,000); in the data active means inhibition above about 34%; inconclusive means no clear call, values can overlap the other calls; inactive means below about 11%;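 further: 0% = DMSO and 100% = no enzyme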
Target sequence (O75874 whole entry R132H): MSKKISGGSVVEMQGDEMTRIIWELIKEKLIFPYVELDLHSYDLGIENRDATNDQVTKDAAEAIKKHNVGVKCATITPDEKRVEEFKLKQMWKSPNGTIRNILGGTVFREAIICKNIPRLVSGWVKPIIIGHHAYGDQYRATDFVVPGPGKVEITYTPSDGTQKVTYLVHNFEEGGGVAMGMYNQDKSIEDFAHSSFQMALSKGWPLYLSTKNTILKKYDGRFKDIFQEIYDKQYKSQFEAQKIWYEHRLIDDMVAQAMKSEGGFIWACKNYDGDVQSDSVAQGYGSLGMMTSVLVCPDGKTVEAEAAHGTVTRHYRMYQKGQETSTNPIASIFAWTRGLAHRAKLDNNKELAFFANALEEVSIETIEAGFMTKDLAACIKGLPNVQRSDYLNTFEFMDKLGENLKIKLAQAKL
KDM4C inh: KDM4C (human) demethylase inhibition; actives 0.15% (n = 96,000); inhibition, % at 12.5 µM; GST-KDM4C 2-372, H3K9me3 peptide, LANCE TR-FRET; AID 720574;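 active means mean replicate inhibition above about 25%, with at least 55% of replicates also reaching it, limit read from the data, passing the limit was not always enough; inconclusive means only one of those two conditions met; inactive means neither condition met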
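Material: GST-tagged GASC-1 (JMJD2C) catalytic fragment, aa 2-372 / Quantity: enzyme final amount 10 nM / Medium: HEPES buffer, pH 7.5, plus ascorbate / Doses: one test concentration per compound / Incubation: 30 min reaction, 60 min detection, RT / Measured by: LANCE TR-FRET / Read-out: inhibition from TR-FRET ratio decrease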
T cruzi growth-1: inhibitors of T. cruzi proliferation. actives 5.9% (n = 77,000). inhibition, % at 8.34 µM. T. cruzi beta-gal in NIH3T3, GalScreen luminescence, 90 h;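 active means mean inhibition above about 93%, with at least 55% of replicates each passing it, limit read from the data, passing the limit was not always enough; inconclusive means only one of those two conditions holds; inactive means neither condition holds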
T cruzi growth-2: inhibitors of T. cruzi proliferation; T. cruzi beta-gal in NIH3T3, GalScreen luminescence, 90 h; actives 72% (n = 5,600); shares compounds with T cruzi growth-1; inhibition, % at 8.35 µM;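 active means mean replicate inhibition above about 95% and at least 55% of replicates individually reaching it, limit read from the data; inconclusive means only one of the two criteria is met; inactive means neither criterion is met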
T cruzi growth-3: Trypanosoma cruzi proliferation inhibition; shares compounds with T cruzi growth-1; T. cruzi beta-gal in NIH3T3, GalScreen luminescence, 90 h; inhibition, % at 2.09 µM; actives 21% (n = 5,600); AID 651740;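 active means mean inhibition above about 95%, with at least 55% of replicates also reaching it, limit read from the data; inconclusive means meets just one of the two conditions; inactive means meets neither condition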;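 further: plate controls were neutral control median for no effect and positive control median for full effect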
NIH3T3 tox: cytotoxicity in mouse NIH/3T3 fibroblasts; cytotoxicity (signal decrease), % at 8.35 µM; AID 651742; actives 14% (n = 5,600); NIH/3T3 viability, CellTiter-Glo ATP luminescence, 90 h; shares compounds with T cruzi growth-1;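 active means mean signal decrease across replicates above about 35% based on untreated-well scatter, with enough replicates individually passing, limit read from the data; inconclusive means no rule stated though some were filed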;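 further: 0% = median of neutral control wells and 100% = median of positive control wells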
3T3 cytotox 2: cytotoxicity in mouse NIH/3T3 fibroblasts; shares compounds with T cruzi growth-1; NIH/3T3 viability, CellTiter-Glo ATP luminescence, 90 h; inhibition, % at 24.9 µM; actives 56% (n = 5,600);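 active means mean loss of cell viability signal at or above a set limit, and enough replicates individually reaching it; inconclusive means meets only the mean limit or only the replicate share; inactive means meets neither condition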;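 further: 0% = median of neutral control wells and 100% = median of positive control wells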
Active calls of the source: *. The full list was thinned out, with hits kept by preference.

Screening CC(=O)O[C@@H]1CC(=O)OC(C)(C)C2CC(=O)[C@]3(C)C(CC[C@@]4(C)[C@H](c5ccoc5)OC(=O)[C@H]5O[C@]543)[C@]21C (stereo not given in full) returned IDH1 mut inh 0.9.
Screening COc1ccc(C)cc1Nc1nc(N)nc(-c2oc3ccccc3c2C)n1 returned IDH1 mut inh 0.0.
For COc1ccc(NC(=O)CN(c2ccc(OC)c(Cl)c2)S(C)(=O)=O)cc1Cl the results were IDH1 mut inh -0.1.
For COC(=O)COc1ccc(NC(=O)c2ccc([N+](=O)[O-])c(C)c2)cc1 the results were IDH1 mut inh 0.4.
Screening C[C@H]1CN([C@@H](C)CO)C(=O)c2cccc(NC(=O)C3CC3)c2O[C@@H]1CN(C)Cc1ccc(C(=O)Nc2ccccc2N)cc1 returned IDH1 mut inh 0.4, KDM4C inh 0.6 and T cruzi growth-1 91.1.
For O=C(Nc1ccc(F)cc1)N1C[C@@H]2[C@H](c3ccccc31)[C@@H](CO)N2Cc1ccccc1Cl the results were KDM4C inh -0.2 and T cruzi growth-1 -32.0.
`COc1ccc(C(=O)C(C)Oc2cccc(NC(=O)c3ccc([N+](=O)[O-])cc3)c2)cc1` (stereo not given) gave IDH1 mut inh 0.0.
For C[C@@H]1CCCCO[C@@H](CN(C)CC2CCCCC2)[C@H](C)CN([C@@H](C)CO)C(=O)c2cc(NC(=O)NC3CCCCC3)ccc2O1 the results were IDH1 mut inh 2.9, KDM4C inh -1.8, T cruzi growth-1 98.8*, T cruzi growth-2 109.1*, T cruzi growth-3 73.0, NIH3T3 tox -5.3 and 3T3 cytotox 2 105.6*.
For O=C(C1CCCC1)N1C[C@@H]2[C@H](c3ccccc31)[C@H](CO)N2C(=O)c1ccccc1F the results were KDM4C inh 1.2 and T cruzi growth-1 -27.3.
`C[C@H]1CCCCO[C@@H](CN(C)C(=O)Nc2ccccc2)[C@@H](C)CN([C@@H](C)CO)C(=O)c2cc(NC(=O)Nc3ccc4c(c3)OCO4)ccc2O1` gave IDH1 mut inh 0.5, KDM4C inh 0.7, T cruzi growth-1 122.7*, T cruzi growth-2 113.4*, T cruzi growth-3 59.5, NIH3T3 tox 8.0 and 3T3 cytotox 2 -2.5.
Screening CN(C)c1ccc2c(c1)[C@H]1C[C@H](CC(=O)NCc3ccc(-c4ccccc4)cc3)O[C@@H](CO)[C@H]1O2 returned IDH1 mut inh -1.5, KDM4C inh 4.0, T cruzi growth-1 113.7*, T cruzi growth-2 110.3*, T cruzi growth-3 102.4*, NIH3T3 tox 5.4 and 3T3 cytotox 2 4.3.
For CN1c2ccc(-c3ccc(C#N)cc3)cc2[C@H]2[C@H](CCN2C(=O)c2cccc(F)c2)[C@@H]1CO the results were KDM4C inh -2.2 and T cruzi growth-1 78.3.
`C[C@H]1CN([C@@H](C)CO)C(=O)c2cc(NC(=O)Nc3ccc(C(F)(F)F)cc3)ccc2O[C@@H]1CN(C)Cc1ccccc1` gave IDH1 mut inh 1.7, KDM4C inh 1.1 and T cruzi growth-1 14.6.
CO[C@@H](CN(C)C(=O)Nc1ccc(C(F)(F)F)cc1)[C@@H](C)CN(Cc1ccccc1Cl)[C@@H](C)CO was read as IDH1 mut inh -0.7, KDM4C inh 0.1 and T cruzi growth-1 72.1.
Screening C[C@H]1CN([C@@H](C)CO)S(=O)(=O)c2ccc(-c3ccccc3)cc2O[C@@H]1CN(C)S(=O)(=O)c1ccccc1F returned IDH1 mut inh 0.4, KDM4C inh -3.6, T cruzi growth-1 91.4*, T cruzi growth-2 99.5*, T cruzi growth-3 75.2, NIH3T3 tox 36.5* and 3T3 cytotox 2 37.6*.
